Data from ChEMBL document CHEMBL4325837, “Discovery of novel NO-releasing celastrol derivatives with Hsp90 inhibition and cytotoxic activities” (Eur J Med Chem, 2018).
pIC50: −log10 of the molar value. One block for each compound: values may come before it. Calls of active or inactive are those of the source. The calls are words filed in the database; no cut-off is given here.

What was measured:
A549 [1] = assay: Antiproliferative activity against human A549 cells after 48 hrs by MTT assay; assay type: functional, cell-based; details: A549, 48 h
In short: (§1)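 MTT assay. Cells were seeded at 5.0 × 10⁴ cells/ml in 100 μL per well and grown 24 h. They were then exposed to a range of concentrations for 48 h. MTT (5 mg/ml) was added for 4 h, the supernatant was removed and DMSO was added. OD was read at 570 nm. Assays were run in triplicate and IC50 is reported as mean ± SD, n = 3.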

MCF7 = assay: Antiproliferative activity against human MCF7 cells after 48 hrs by MTT assay; assay type: functional, cell-based; details: MCF7, 48 h; in short: as §1
HOS = assay: Antiproliferative activity against human HOS cells after 48 hrs by MTT assay; assay type: functional, cell-based; in short: as §1
HepG2 = assay: Antiproliferative activity against human HepG2 cells after 48 hrs by MTT assay; assay type: functional, cell-based; details: HepG2, 48 h; in short: as §1
[2] = Drug metabolism in human A549 cells assessed as nitric oxide release at 4 uM measured up to 24 hrs; assay type: ADME, cell-based; details: a549, 24 h
In short: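 A549 cells were seeded at 5.0 × 10⁴ cells/ml in 100 μL wells and grown 24 h at 37 °C. Hybrids were added at 4 μM for varying times, with 24 h used for the full set. NO was measured with a Nitrate/Nitrite assay kit against a standard curve, reading OD at 550 nm. Values are the mean of three independent experiments.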

A549 [3] = assay: Induction of apoptosis in human A549 cells assessed as chromatin condensation at 0.3 to 1.2 uM after 48 hrs by Hoechst 33342 staining based fluorescent microscopic method; assay type: functional, cell-based
In short: (§2)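 A549 cells (4 × 10⁵ per 6 cm dish) were grown 24 h, then treated for 48 h. Cells were washed twice with PBS, stained with Hoechst 33342 (10 µg/ml) for 5 min at room temperature in the dark, and examined by fluorescence microscopy for chromatin condensation and nuclear fragmentation.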

A549 [4] = assay: Induction of apoptosis in human A549 cells assessed as viable cells at 1.2 uM after 48 hrs by Annexin V-FITC/propidium iodide staining-based flow cytometric analysis (reference value: 98.5%); assay type: functional; details: A549, 48 h, read-out: Activity
A549 [5] = assay: Induction of apoptosis in human A549 cells assessed as early apoptotic cells at 1.2 uM after 48 hrs by Annexin V-FITC/propidium iodide staining-based flow cytometric analysis (reference value: 0.5%); assay type: functional
A549 [6] = assay: Induction of apoptosis in human A549 cells assessed as late apoptotic cells at 1.2 uM after 48 hrs by Annexin V-FITC/propidium iodide staining-based flow cytometric analysis (reference value: 0.4%); assay type: functional
A549 [7] = assay: Induction of apoptosis in human A549 cells assessed as necrotic cells at 1.2 uM after 48 hrs by Annexin V-FITC/propidium iodide staining-based flow cytometric analysis (reference value: 0.6%); assay type: functional
A549 [8] = assay: Induction of apoptosis in human A549 cells assessed as viable cells at 0.3 uM after 48 hrs by Annexin V-FITC/propidium iodide staining-based flow cytometric analysis (reference value: 98.5%); assay type: functional; details: A549, 48 h, read-out: Activity
In short: (§3)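 A549 cells (4 × 10⁵ per 6 cm dish) were grown 24 h, then treated for 48 h. Cells were harvested, washed twice with cold PBS and resuspended in 250 μL binding buffer with 2.5 μL PI and 2.5 μL Annexin V-FITC. After 15 min at room temperature in the dark, they were analysed by flow cytometry for early and late apoptotic fractions.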

A549 [9] = assay: Induction of apoptosis in human A549 cells assessed as early apoptotic cells at 0.3 uM after 48 hrs by Annexin V-FITC/propidium iodide staining-based flow cytometric analysis (reference value: 0.5%); assay type: functional; in short: as §3
A549 [10] = assay: Induction of apoptosis in human A549 cells assessed as late apoptotic cells at 0.3 uM after 48 hrs by Annexin V-FITC/propidium iodide staining-based flow cytometric analysis (reference value: 0.4%); assay type: functional; in short: as §3
A549 [11] = assay: Induction of apoptosis in human A549 cells assessed as necrotic cells at 0.3 uM after 48 hrs by Annexin V-FITC/propidium iodide staining-based flow cytometric analysis (reference value: 0.6%); assay type: functional; in short: as §3
A549 [12] = assay: Induction of apoptosis in human A549 cells assessed as viable cells at 0.6 uM after 48 hrs by Annexin V-FITC/propidium iodide staining-based flow cytometric analysis (reference value: 98.5%); assay type: functional; details: A549, 48 h, read-out: Activity; in short: as §3
A549 [13] = assay: Induction of apoptosis in human A549 cells assessed as early apoptotic cells at 0.6 uM after 48 hrs by Annexin V-FITC/propidium iodide staining-based flow cytometric analysis (reference value: 0.5%); assay type: functional; in short: as §3
A549 [14] = assay: Induction of apoptosis in human A549 cells assessed as late apoptotic cells at 0.6 uM after 48 hrs by Annexin V-FITC/propidium iodide staining-based flow cytometric analysis (reference value: 0.4%); assay type: functional; in short: as §3
A549 [15] = assay: Induction of apoptosis in human A549 cells assessed as necrotic cells at 0.6 uM after 48 hrs by Annexin V-FITC/propidium iodide staining-based flow cytometric analysis (reference value: 0.6%); assay type: functional; in short: as §3
A549 [16] = assay: Induction of apoptosis in human A549 cells after 48 hrs by Annexin V-FITC/propidium iodide staining-based flow cytometric analysis; assay type: functional, cell-based; in short: as §3
A549 [17] = assay: Induction of apoptosis in human A549 cells assessed as nuclear fragmentation at 0.3 to 1.2 uM after 48 hrs by Hoechst 33342 staining based fluorescent microscopic method; assay type: functional, cell-based; in short: as §2
A549 [18] = assay: Cell cycle arrest in human A549 cells assessed as accumulation at G1 phase at 0.2 uM by after 24 hrs by RNase A/propidium iodide staining-based flow cytometric analysis (reference value: 46.97%); assay type: functional
A549 [19] = assay: Cell cycle arrest in human A549 cells assessed as accumulation at S phase at 0.2 uM by after 24 hrs by RNase A/propidium iodide staining-based flow cytometric analysis (reference value: 28.11%); assay type: functional
A549 [20] = assay: Cell cycle arrest in human A549 cells assessed as accumulation at G2 phase at 0.2 uM by after 24 hrs by RNase A/propidium iodide staining-based flow cytometric analysis (reference value: 24.84%); assay type: functional
A549 [21] = assay: Cell cycle arrest in human A549 cells assessed as accumulation at G1 phase at 0.4 uM by after 24 hrs by RNase A/propidium iodide staining-based flow cytometric analysis (reference value: 46.97%); assay type: functional
A549 [22] = assay: Cell cycle arrest in human A549 cells assessed as accumulation at S phase at 0.4 uM by after 24 hrs by RNase A/propidium iodide staining-based flow cytometric analysis (reference value: 28.11%); assay type: functional
A549 [23] = assay: Cell cycle arrest in human A549 cells assessed as accumulation at G2 phase at 0.4 uM by after 24 hrs by RNase A/propidium iodide staining-based flow cytometric analysis (reference value: 24.84%); assay type: functional
A549 [24] = assay: Cell cycle arrest in human A549 cells assessed as accumulation at G1 phase at 0.8 uM by after 24 hrs by RNase A/propidium iodide staining-based flow cytometric analysis (reference value: 46.97%); assay type: functional
A549 [25] = assay: Cell cycle arrest in human A549 cells assessed as accumulation at S phase at 0.8 uM by after 24 hrs by RNase A/propidium iodide staining-based flow cytometric analysis (reference value: 28.11%); assay type: functional
A549 [26] = assay: Cell cycle arrest in human A549 cells assessed as accumulation at G2 phase at 0.8 uM by after 24 hrs by RNase A/propidium iodide staining-based flow cytometric analysis (reference value: 24.84%); assay type: functional
[27] = target: T1, Heat shock protein HSP90 (Homo sapiens) (UniProt P07900+P08238); assay: Inhibition of HSP90 in human A549 cells assessed as decrease in CDK4 protein expression at 0.5 to 2.5 uM after 24 hrs by Western blot analysis; assay type: cell-based
In short: (§4)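 A549 cells (5 × 10⁵ per 6 cm dish) were grown 24 h, then treated for 24 h. Cells were lysed and the lysate spun at 10,000 g for 20 min at 4 °C. Protein was adjusted to 3 mg/ml by BCA and run on 10% SDS-PAGE. Blots were probed with monoclonal antibodies for Cdk4, Hsp90, p-Akt and Akt, with β-actin as internal control.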

[28] = target: T1, Heat shock protein HSP90 (Homo sapiens); assay: Inhibition of HSP90 in human A549 cells assessed as decrease in Akt phosphorylation at 0.5 to 2.5 uM after 24 hrs by Western blot analysis; assay type: cell-based; in short: as §4
[29] = target: T1, Heat shock protein HSP90 (Homo sapiens); assay: Inhibition of HSP90 in human A549 cells at 0.5 to 2.5 uM after 24 hrs by Western blot analysis; assay type: cell-based; in short: as §4

SMILES: CC1=C(O)C(=O)C=C2C1=CC=C1[C@@]2(C)CC[C@@]2(C)[C@@H]3C[C@](C)(C(=O)OCCCCOc4no[n+]([O-])c4S(=O)(=O)c4ccccc4)CC[C@]3(C)CC[C@]12C
- pIC50 (A549 [1]): 5.61
- pIC50 (MCF7): 5.40
- pIC50 (HOS): 5.61
- pIC50 (HepG2): 5.45

SMILES: CC1=C(O)C(=O)C=C2C1=CC=C1[C@@]2(C)CC[C@@]2(C)[C@@H]3C[C@](C)(C(=O)OCCCCCO[N+](=O)[O-])CC[C@]3(C)CC[C@]12C
- pIC50 (A549 [1]): 5.27
- pIC50 (MCF7): 5.52
- pIC50 (HOS): 5.54
- pIC50 (HepG2): 5.47

SMILES: CC1=C(O)C(=O)C=C2C1=CC=C1[C@@]2(C)CC[C@@]2(C)[C@@H]3C[C@](C)(C(=O)OCCOc4no[n+]([O-])c4S(=O)(=O)c4ccccc4)CC[C@]3(C)CC[C@]12C
- pIC50 (A549 [1]): 5.64
- pIC50 (MCF7): 5.56
- pIC50 (HOS): 5.77
- pIC50 (HepG2): 5.32
- Drug metabolism [2]: Metabolite_Detected

SMILES: NCCCOc1no[n+]([O-])c1S(=O)(=O)c1ccccc1
- pIC50 (A549 [1]): 4.59

The next compounds have a higher pIC50 (A549 [1]) than those just listed; values first:

- pIC50 (A549 [1]): 6.32 to 6.37
- pIC50 (MCF7): 6.11
- pIC50 (HepG2): 5.85
- Drug metabolism [2]: Metabolite_Detected
- inhibition [27]: Active
- inhibition [28]: Active
- inhibition [29]: inactive
SMILES: CC1=C(O)C(=O)C=C2C1=CC=C1[C@@]2(C)CC[C@@]2(C)[C@@H]3C[C@](C)(C(=O)NCCCOc4no[n+]([O-])c4S(=O)(=O)c4ccccc4)CC[C@]3(C)CC[C@]12C
- pIC50 (HOS): 6.29
- Activity (A549 [3]): Active
- viability at 1.2 µM (A549 [4]): 46.3%
- Activity (A549 [5]): 12.9%
- Activity (A549 [6]): 31%
- Activity (A549 [7]): 9.8%
- viability at 0.3 µM (A549 [8]): 88.8%
- Activity (A549 [9]): 3.1%
- Activity (A549 [10]): 6.4%
- Activity (A549 [11]): 1.7%
- viability at 0.6 µM (A549 [12]): 64.8%
- Activity (A549 [13]): 9.9%
- Activity (A549 [14]): 20%
- Activity (A549 [15]): 5.3%
- Activity (A549 [16]): Dose-dependent effect
- Activity (A549 [17]): Active
- Activity (A549 [18]): 52.05%
- Activity (A549 [19]): 27.71%
- Activity (A549 [20]): 21.12%
- Activity (A549 [21]): 56.36%
- Activity (A549 [22]): 25.12%
- Activity (A549 [23]): 18.38%
- Activity (A549 [24]): 61.12%
- Activity (A549 [25]): 25.48%
- Activity (A549 [26]): 16.59%

- pIC50 (A549 [1]): 5.68
- pIC50 (MCF7): 5.69
- pIC50 (HepG2): 5.62
SMILES: CC1=C(O)C(=O)C=C2C1=CC=C1[C@@]2(C)CC[C@@]2(C)[C@@H]3C[C@](C)(C(=O)OCC(C)Oc4no[n+]([O-])c4S(=O)(=O)c4ccccc4)CC[C@]3(C)CC[C@]12C (stereo not given in full)
- pIC50 (HOS): 5.52
